Screens: PubChem BioAssay, several laboratories
ABCG2 block – ABCG2 efflux pump inhibitors, primary screen, multiplex with ABCB1, IgMXP3 cells, flow cytometry | JC-1 efflux | inhibition, % at 6.6 µM | 0.1% of 190,000 active | AID 1325, 2008;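 active means inhibition above 80%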
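material = IgMXP3 (ABCG2) plus far-red-tagged CCRF-Adr (ABCB1) cells | amount = 3 million cells/mL, equal mix of both lines | also added = JC-1 transporter substrate | dosing = one concentration, 6.6 µM final | schedule = 10 min at 25 °C | measured by = flow cytometric JC-1 green MFI at 530 nm | read-out basis = percent efflux inhibition, scaled nicardipine 100% to DMSO 0%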
RAM network inh – inhibitors of the yeast RAM network, primary screen, dse1pr::URA3 reporter, 5-FOA selection. 1.8% of 190,000 active. S. cerevisiae dse1pr::URA3 reporter, 5-FOA growth OD615, 2 d; analog-sensitive cbk1-as2 kinase mutant strain. inhibition, % at 50 µM;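 active means inhibition above a set limit, 3 SD over mean compound inhibition, cut at about 8.4% in these data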;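 further: inhibition rescues growth on 5-FOA so higher OD means more RAM inhibition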
ABCB1 block – ABCB1 efflux pump inhibitors, primary screen, cell-based, multiplex, flow cytometry, ABCG2 counter-screen; inhibition, % at 6.6 µM; 0.067% of 190,000 active; ATP-dependent translocase ABCB1 (Homo sapiens), P08183; AID 1326, 2008; CCRF-Adr cells, JC-1 efflux; in the data active means inhibition above about 40%;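 further: higher value means more JC-1 retained so stronger ABCB1 efflux block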
Target sequence (P08183 whole entry, looked up): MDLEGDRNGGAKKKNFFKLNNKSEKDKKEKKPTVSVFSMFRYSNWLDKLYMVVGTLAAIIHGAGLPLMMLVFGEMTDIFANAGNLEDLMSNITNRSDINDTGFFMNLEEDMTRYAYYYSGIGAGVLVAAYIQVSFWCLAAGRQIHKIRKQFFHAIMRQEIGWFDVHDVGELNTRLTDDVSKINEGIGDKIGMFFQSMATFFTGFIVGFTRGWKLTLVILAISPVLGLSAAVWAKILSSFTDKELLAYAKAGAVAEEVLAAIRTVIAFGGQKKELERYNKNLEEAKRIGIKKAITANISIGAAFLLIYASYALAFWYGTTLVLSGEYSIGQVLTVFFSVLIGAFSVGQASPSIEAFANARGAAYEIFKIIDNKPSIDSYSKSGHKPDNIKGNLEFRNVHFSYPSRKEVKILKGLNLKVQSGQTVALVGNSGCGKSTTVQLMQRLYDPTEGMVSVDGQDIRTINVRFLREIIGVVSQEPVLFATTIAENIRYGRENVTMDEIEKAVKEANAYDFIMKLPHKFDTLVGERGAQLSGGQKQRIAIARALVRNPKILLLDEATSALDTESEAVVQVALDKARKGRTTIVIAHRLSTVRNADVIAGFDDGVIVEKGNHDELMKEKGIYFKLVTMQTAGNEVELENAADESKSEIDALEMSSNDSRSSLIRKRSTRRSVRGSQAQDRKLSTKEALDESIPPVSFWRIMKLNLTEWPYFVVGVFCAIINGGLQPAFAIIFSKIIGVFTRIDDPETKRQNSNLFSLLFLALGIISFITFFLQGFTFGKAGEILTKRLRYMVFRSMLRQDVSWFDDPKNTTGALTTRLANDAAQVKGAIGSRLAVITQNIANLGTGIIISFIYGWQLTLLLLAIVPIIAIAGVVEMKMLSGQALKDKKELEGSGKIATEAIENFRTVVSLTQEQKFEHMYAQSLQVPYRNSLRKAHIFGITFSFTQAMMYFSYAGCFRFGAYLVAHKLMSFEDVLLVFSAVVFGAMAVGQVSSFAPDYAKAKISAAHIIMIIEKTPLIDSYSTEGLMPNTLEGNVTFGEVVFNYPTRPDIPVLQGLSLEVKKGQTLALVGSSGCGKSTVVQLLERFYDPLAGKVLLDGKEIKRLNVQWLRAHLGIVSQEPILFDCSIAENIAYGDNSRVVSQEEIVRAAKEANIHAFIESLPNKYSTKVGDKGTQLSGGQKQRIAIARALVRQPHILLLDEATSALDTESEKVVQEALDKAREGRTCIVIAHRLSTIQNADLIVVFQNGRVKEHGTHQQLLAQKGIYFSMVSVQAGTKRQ
WT yeast gro inh – growth inhibition of WT strain, primary screen, mitochondrial fusion inhibitor project, WT and mutant strains, chemical genetic | mitochondrial fusion phenotypic screen | inhibition, % at 10 µM | 2.1% of 190,000 active | AID 1362, 2008; in the data active means inhibition above about 58%; tested in S. cerevisiae
Lmaj promast – Leishmania major promastigote growth inhibition, primary screen | Leishmania major promastigotes, resazurin fluorescence viability | AID 1063, 2008 | inhibition, % at 10 µM | 9% of 200,000 active; in the data active means inhibition above about 50%;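 further: promastigotes grown with compound for 44 hours at 28 °C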
Of the large screens only hits and unclear results are named; the others gave an inactive call. In the library only some 12% were active in any assay of this set; here they are far more common.

CCCCn1c(SCC(=O)Nc2cc(C(F)(F)F)ccc2Cl)nnc1C(CC)N(C)C (configuration not stated)	Lmaj promast 82
CCOC(=O)C(=O)N1CCN(c2cc3c(cc2[N+](=O)[O-])n(C)c(=O)n3C)CC1	none
Cc1cccc(Nc2ncccc2C(=O)NCc2cccs2)c1C	Lmaj promast 79
CC1(C)NC(=O)N(CCCSc2ccc(Cl)cc2)C1=O	none
Cc1ccc(CCSc2ccc(C(C)C)cc2)cn1	WT yeast gro inh 74.0
Cc1cc(C)n(-c2nc(SCCN(C)C)c3c4c(sc3n2)COC(C)(C)C4)n1	Lmaj promast 100.6
COc1ccc(C(C(=O)Nc2ccc(C(C)C)cc2)N(C)C(=O)c2ccc(=O)[nH]c2)cc1 (configuration not stated)	RAM network inh 9.0
COc1cc(CNCc2cccnc2)ccc1OCC(=O)NC(C)(C)C	Lmaj promast 92
CCCCn1c(-c2ccccc2)cnc1SCC(=O)NCCc1ccc(OC)c(OC)c1	Lmaj promast 66
c1csc(-c2cn3ccc4ccccc4c3n2)c1	none
CCc1ccc(NC(=O)c2cnc(N3CCN(c4ccccn4)CC3)c3ccccc23)cc1	Lmaj promast 82.1
Cc1onc(-c2ccccc2Cl)c1C(=O)Nc1nnc(-c2ccc(F)cc2)s1	none
Fc1ccc(CNC(=S)NC2CCCCCC2)cc1	WT yeast gro inh 71
O=C(COC(=O)Cn1cnc2ccccc2c1=O)Nc1ccccc1Sc1ccc(Cl)cc1	Lmaj promast 69
COc1cc(OC)cc(C(=O)Nc2nnc(-c3cccnc3)o2)c1	none
c1ccc(-n2ncc3c(NCc4cccs4)ncnc32)cc1	none
Cc1nonc1C(=O)N/N=C/c1ccc([N+](=O)[O-])o1	Lmaj promast 94
O=C(/C=C/c1cn(-c2ccccc2)nc1-c1cccnc1)c1ccco1	Lmaj promast 100.2
C=CCN=c1scc(-c2ccccc2)n1/N=C/c1ccccn1	WT yeast gro inh 75
CC(=O)C(=Cc1cn(-c2ccccc2)nc1-c1ccccc1)C(C)=O	none
CC(C)Nc1nc(Oc2cccc(Cl)c2Cl)cc(C(F)(F)F)n1	WT yeast gro inh 87
COc1ccc(-c2nc(-c3ccc4c(c3)OCO4)[nH]c2-c2ccc(OC)cc2)cc1	Lmaj promast 90.2
NC(=O)c1ncc(C(F)(F)F)cc1Oc1ccc(C(F)(F)F)cc1	none
C=CCNC(=S)N/N=C(\C)c1ccccn1	Lmaj promast 100
CC(=O)c1ccc(O)c(CSC2=NCCS2)c1	none
Cc1cc(C)n2ncc(C(=O)NCCc3ccccc3)c2n1	none
COc1ccc(CN2CCNC(=O)C2CC(=O)NCc2cn3ccc(C)cc3n2)c(OC)c1 (configuration not stated)	none
Cc1ccc(C)c(NS(=O)(=O)c2cc(C(=O)Nc3ccccc3-c3ccccc3)ccc2C)c1	none
CCc1nnc(NC(=O)CN2CCN(c3ccccc3F)CC2)s1	none
COCCn1c(=NC(=O)/C=C/c2ccccc2)sc2cc(NC(C)=O)ccc21	none
COc1ccc(OC)c(/C=C2\SC(=S)N(Cc3cccnc3)C2=O)c1	Lmaj promast 82
Cc1cccc(NC(=O)N2CCC(NC(=O)c3ccccc3C)CC2)c1	RAM network inh 9.6
COc1cc(Nc2ccccc2Cl)c([N+](=O)[O-])nc1[N+](=O)[O-]	Lmaj promast 83
COc1ccc(Cl)cc1NC(=O)COC(=O)CNC(=O)c1ccc([N+](=O)[O-])c(C)c1	Lmaj promast 56.4
Oc1ccc(Nc2nc3ccccc3nc2Nc2ccc(O)cc2)cc1	Lmaj promast 92
COc1cccc(/C=C/C(=O)c2cccc([N+](=O)[O-])c2)c1	Lmaj promast 98
Cc1ccc2nc(SC(C)C(=O)NCc3ccc4c(c3)OCO4)[nH]c2c1 (configuration not stated)	none
O=C(COC(=O)Cn1cnc2ccccc2c1=O)Nc1ccc(Cl)cc1	none
CN(C)CCCOc1ccc(Cl)cc1Br	Lmaj promast 62
O=S(=O)(NC1=NCCC1)c1cccc(NS(=O)(=O)c2ccc(OC(F)(F)F)cc2)c1	Lmaj promast 54
Cc1ccc(C(=O)c2cn[nH]c2-c2cc(Cl)ccc2O)cc1	Lmaj promast 98.4
CCOC(=O)c1ccc(N=c2sc(C(=O)OC)cc(=O)n2-c2ccc(C(=O)OCC)cc2)cc1	Lmaj promast 99.6
Cc1ccccc1Nc1nc(N)nc(COC(=O)c2cccc(S(=O)(=O)N(C)C)c2)n1	Lmaj promast 66
CCOC(=O)C1=C(Nc2ccccc2)CC(C)(O)C(C(=O)OCC)C1c1ccc(Br)cc1 (configuration not stated)	Lmaj promast 92.4
Cc1cccc(NC(=O)/C(C#N)=C\c2cccnc2)c1	none
CC(C)OC(=O)CC(=O)CSc1nc2c(cc1C#N)CCC2	none
CCC1CCCCN1c1nc(-c2cccc(OC)c2O)nc2ccccc12 (configuration not stated)	none
COC(=O)C1=C(O)/C(=C\c2sccc2C)N=C1C	Lmaj promast 54
COC(=O)c1cc(C(=O)Nc2nnc(C3CC3)s2)cc([N+](=O)[O-])c1	none
O=C(CS(=O)(=O)c1c[nH]c2ccccc12)N1CCCCCC1	none
COC(=O)c1cc(C(=O)OC)n(Cc2ccc(F)cc2)c1C	none
Cc1ccc(Cl)cc1N1CCN(C(c2cccnc2)c2nnnn2C2CCCCC2)CC1 (configuration not stated)	Lmaj promast 99
CNC(=S)N1CCC(c2nc3ccccc3s2)CC1	none
Cc1ccc(-n2c(SCC(=O)NCCN3C(=O)CSC3=O)nnc2-c2ccccc2)cc1C	none
COc1ccccc1C(=O)N1CCN(C(=O)COc2cccc(C)c2)CC1	none
O=C(N/N=C/c1ccc([N+](=O)[O-])o1)C1CC1	Lmaj promast 100
CC(C)(C)/C(Cn1cncn1)=N\OC(=O)Nc1ccc(Cl)cc1	Lmaj promast 85
CC(C)[C@@H](C(=O)OCC(=O)Nc1ccc2c(c1)OCO2)N1C(=O)c2ccccc2C1=O	Lmaj promast 82
C=CCn1c(-c2ccc(S(=O)(=O)N3CCOCC3)cc2)csc1=Nc1ccccc1	none
Cc1ccc(OCC(=O)NCC(=O)Nc2ccc(F)cc2)c([N+](=O)[O-])n1	Lmaj promast 50
COC(=O)N/N=C/c1ccc([N+](=O)[O-])o1	Lmaj promast 99
COc1ccc(C(=O)Nc2cc(OC)c(Cl)cc2Cl)cc1	none
COc1ccc(CCNC(=O)c2ccc(CNS(=O)(=O)c3ccc(C(C)(C)C)cc3)cc2)cc1OC	none
